Screens deposited in PubChem by Broad Institute.
A selection: hits, their analogues and other compounds. The true share with any hit is near 2.2%.
dFosB act: activators of delta FosB homodimer, primary screen, biochemical, fluorescence polarization, TAMRA-CDK5 oligo, single point; purified delta FosB; percent of positive-control signal above neutral wells; activation, % at 25 µM; AID 493131, 2011; actives 0.99% (n = 340,000);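 active = mean activation above about 17%, with every replicate also reaching it, limit read from the data, passing the limit was not always enough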
Target sequence (P13346 whole entry, looked up): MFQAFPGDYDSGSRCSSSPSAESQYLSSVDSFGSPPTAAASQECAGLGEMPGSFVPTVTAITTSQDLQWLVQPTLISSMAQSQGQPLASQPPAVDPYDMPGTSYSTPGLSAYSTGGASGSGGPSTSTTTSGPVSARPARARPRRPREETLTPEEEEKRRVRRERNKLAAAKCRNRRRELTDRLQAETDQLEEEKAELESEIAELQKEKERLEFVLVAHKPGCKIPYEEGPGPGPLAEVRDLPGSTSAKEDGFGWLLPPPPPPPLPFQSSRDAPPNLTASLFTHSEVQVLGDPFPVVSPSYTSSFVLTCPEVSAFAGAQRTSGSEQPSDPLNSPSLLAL
F508del corr: F508del CFTR correction, initial screen, CFBE line, single point; CFBE cells, YFP halide quenching; stimulated with forskolin plus potentiator P3; % fluorescence drop versus neutral controls; activity (quench increase), % at 7.58 µM; actives 0.36% (n = 350,000); AID 720511, 2013;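 active = mean added fluorescence quench of at least 8% versus neutral control, with both replicates also reaching 8%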;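 note: cells transiently co-express mutant CFTR-F508del with the halide-sensitive YFP; corrector assay measuring rescue of mutant channel to the surface after 24 h compound exposure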
S100A4 inh HTS: inhibitors of S100A4-myosin IIA peptide binding, primary screen, biochemical, fluorescence polarization, TAMRA-MyoIIA peptide. inhibition, % at 10.7 µM. actives 0.14% (n = 360,000). AID 652163, 2013;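 active = mean inhibition of at least 70% across replicates, with every replicate also reaching that level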
Target sequence (P26447 whole entry, looked up): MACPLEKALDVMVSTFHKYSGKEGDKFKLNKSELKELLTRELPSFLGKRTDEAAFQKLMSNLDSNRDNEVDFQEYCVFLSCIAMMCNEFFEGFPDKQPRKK
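Material: human S100A4 monomer with TAMRA-labelled myosin IIA peptide; buffer or medium: HEPES pH 7.2 with CaCl2, KCl, NaCl, DTT, Triton; compound dosing: one concentration per compound; schedule: 5 min incubation before reading; benchmarks: neutral control DMSO, positive control TFP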
FGF22 binding: binders of human FGF22 protein, primary screen, FGF22 synaptogenesis inhibitor project, biophysical, thermal shift, single point | actives 1.5% (n = 340,000) | AID 651658, 2012 | activity (Tm shift, normalised), % at 9.99 µM | recombinant FGF22 thermal shift, SYPRO orange fluorescence; percent of sucrose octasulfate shift, DMSO zero;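 active = mean Tm shift, scaled 0 neutral to 100 positive control, at about 1.3% or above, every replicate too, limit read from the data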
* hit, by the source's call; nt = no result given.

SMILES	dFosB act	F508del corr	S100A4 inh HTS	FGF22 binding
Nc1c(Cl)cnc(C(Cl)(Cl)Cl)c1Cl	5	3	-1	43*
O=C(Nc1ccn(CCCN(CCCn2ccc(NC(=O)OCc3ccccc3)nc2=O)CCc2cc3ccccc3[nH]2)c(=O)n1)OCc1ccccc1	83*	1	1	0
CC(N=Cc1cc([N+](=O)[O-])ccc1O)c1ccccc1 (configuration not stated)	-1	-1	-26	44*
C[C@H]1CCCCO[C@H](CN(C)Cc2ccccc2)[C@@H](C)CN([C@@H](C)CO)C(=O)c2cc(NS(=O)(=O)c3cccs3)ccc2O1	nt	1	4	0
CO[C@@H]1CN(C)C(=O)c2ccc(NC(C)=O)cc2OC[C@H](C)N(C(=O)Cc2ccccn2)C[C@H]1C	nt	0	3	0
COc1cccc(C#Cc2ccc([C@@H]3[C@@H](CO)N4C(=O)CN(C(=O)c5ccncc5)C[C@@H]34)cc2)c1	nt	2	17	nt
O=C(O)C1=CCC(c2ccc(Cl)c(Cl)c2)N(S(=O)(=O)c2ccc(F)cc2)C1c1cccc(F)c1 (configuration not stated)	nt	-1	-2	43*
CCOc1ccccc1NC(=O)NCc1cccnc1	-2	1	-2	43*
COc1cc(CNCCc2c[nH]c3ccccc23)cc(Cl)c1OCC(N)=O	-9	2	-5	44*
Cc1ccc(/C=C2\SC(=S)N(CCC(=O)NNC(=O)c3ccccc3O)C2=O)cc1	66*	1	6	0
COc1ccc(Nc2nc3cc(C)ccc3cc2C#N)cc1	2	2	-5	0
CC[C@H](C)[C@H](NC(N)=O)C(=O)NCCc1ccc(Cl)cc1	6	1	1	44*
Cc1nc2[nH]c(=S)n(C)c(=O)c2nc1C	2	-2	-3	0
C[C@@H]1CN([C@H](C)CO)S(=O)(=O)c2ccc(-c3ccc(C#N)cc3)cc2O[C@H]1CN(C)Cc1ccccn1	nt	12*	-2	0
CCOC(=O)Cc1csc(NC(=O)CCSc2ccccc2)n1	-7	-1	-7	2.5*
Cc1cccc(OCc2nnc(SCc3nc4ccccc4c(=O)[nH]3)o2)c1	45*	nt	nt	nt
CCCC(=O)Nc1nc(C)c(-c2csc(Nc3ccccc3OC)n2)s1	-4	3	-3	0
O=C(NCCCO)c1ccc2nc(-c3ccco3)c(-c3ccco3)nc2c1	-12	-2	-7	43*
CCCN1[C@@H]2c3ccc(-c4ccccc4F)c(=O)n3C[C@H]1[C@H](CO)[C@H]2C(=O)NCc1ccccn1	nt	0	8	nt
O=C1c2ccccc2C(=O)c2c(NCCCN(CCO)CCO)cccc21	56*	4	-39	0
Cc1cc2c(s1)Nc1ccccc1N=C2N1CCN(C)CC1	-3	9.4*	1	-1
C(=NNc1ccc2ccccc2n1)c1ccccn1	nt	8.2*	2	0
COc1ccc2c3c([nH]c2c1)[C@H](CO)N(C(=O)NC(C)C)CC31CCN(C(=O)C2CCCC2)CC1	nt	2	-22	0
CC(C)NC(=O)N(C)C[C@H]1OCCCC[C@@H](C)Oc2ccc(NC(=O)c3ccncc3)cc2C(=O)N([C@@H](C)CO)C[C@H]1C	nt	-3	-7	0
CCOC(=O)C(=O)Cc1nc(OCc2ccccc2)cc(OCc2ccccc2)n1	-13	0	0	43*
SMILES	dFosB act	F508del corr	S100A4 inh HTS	FGF22 binding
COc1ccc(/C=N/NC(=O)c2nnn(-c3nonc3N)c2-c2cccc(OC)c2)cc1	-1	-2	7	0
O=C(Nc1ccc(N2CCN(Cc3ccccc3)CC2)cc1)c1ccccc1[N+](=O)[O-]	-9	3	9	0
O=C(/C(=C/O)N=Nc1cccc(C(F)(F)F)c1)c1ccccc1	-2	nt	3	43*
COc1ccc(O)c(/C=N/NC(=O)c2ccc(N3CCCC3=O)cc2)c1	-4	8.0*	5	0
CCc1nnc(NS(=O)(=O)c2ccc(NC(=O)c3ccccc3)cc2)s1	0	-1	-2	0
COc1ccc(NC(=O)N(C)C[C@@H]2OCCCC[C@@H](C)Oc3ccc(NS(=O)(=O)c4ccc(Cl)cc4)cc3C(=O)N([C@H](C)CO)C[C@@H]2C)cc1	nt	-1	139*	-1
COc1cc(C(=O)OCCc2cc3ccccc3c(=O)o2)cc(OC)c1OC	2	11*	1	0
Cc1ccc(S(=O)(=O)N(CC(=O)N/N=C/c2ccccc2C(=O)O)c2cc(Cl)cc(Cl)c2)cc1	-1	-1	0	43*
CCOc1ncccc1C(=O)OCC(=O)NCc1ccc2c(c1)OCO2	2	1	1	43
COc1ccc(CN(C)C[C@@H]2OCCCC[C@H](C)Oc3ccc(NS(=O)(=O)c4cn(C)cn4)cc3C(=O)N([C@@H](C)CO)C[C@H]2C)cc1	nt	1	110*	-1
Cc1cccc(C)c1OCC(=O)Nc1ncn[nH]1	-8	nt	nt	nt
Cc1ccc(NC(=O)c2cc(-c3cc(C)c(C)cc3O)n[nH]2)cc1C	-9	-1	7	0
Cc1nc(CN2CCCCC2)cc(=O)[nH]1	-3	-3	-2	43*
CC(NC(c1ccccc1)c1ccccc1)C(=O)N1CCCc2ccccc21 (configuration not stated)	-11	nt	nt	nt
O=C(O)COc1ccc(C(NC(=O)c2c(F)cccc2F)NC(=O)c2c(F)cccc2F)cc1	4	0	-9	0
CC1(C)O[C@@H]2C[C@H]3[C@@H]4CCC5=CC(=O)C=C[C@]5(C)[C@@]4(F)[C@@H](O)C[C@]3(C)[C@]2(C(=O)CO)O1	1	2	-11	0
COc1ccc2nc(NC(=O)CCn3cccc3)sc2c1	-2	nt	nt	nt
CCOc1cc(/C=N/NC(=O)c2cccnc2)ccc1OCC(=O)N1CCOCC1	10	nt	nt	nt
CC=Cc1ccc2n(c1=O)C[C@H]1[C@H](CO)[C@@H](C(=O)Nc3ccccc3)[C@@H]2N1C(=O)CC (mixture of isomers)	nt	-2	0	0
CO[C@H]1CN(C)C(=O)c2ccc(NC(C)=O)cc2OC[C@H](C)N(CCc2ccccc2)C[C@H]1C	nt	0	6	0
COc1ccc(NC(=O)N(C)C[C@H]2OCCCC[C@H](C)Oc3ccc(NS(=O)(=O)c4ccc(C)cc4)cc3C(=O)N([C@@H](C)CO)C[C@@H]2C)cc1	nt	0	35	nt
C[C@@H]1CCCCO[C@@H](CN(C)S(=O)(=O)c2cn(C)cn2)[C@H](C)CN([C@@H](C)CO)C(=O)c2cc(NC(=O)C3CCCCC3)ccc2O1	nt	-1	116*	-1
O=S(=O)(Nc1cccc(S(=O)(=O)N2CCOCC2)c1)c1ccc(Cl)s1	-1	-1	1	43*
Cc1nc2ccc(NC(=O)c3ccc(Cl)c([N+](=O)[O-])c3)cc2s1	-9	nt	0	0
COc1ccc(C(=O)N/N=C\c2ccoc2)cc1	1	-3	-3	0
Cc1c(C(=O)NCCCN2CCOCC2)oc2ccc(S(=O)(=O)N3CCOCC3)cc12	2	1	-4	43*
O=C(C[C@H]1C=C[C@@H](NS(=O)(=O)c2ccccc2)[C@@H](CO)O1)N1CCc2ccccc2C1	nt	2	8	0
